Screening results deposited in PubChem BioAssay by several laboratories.
UPR CHOP act – activators of apoptotic arm of unfolded protein response (CHOP); CHO-CHOP luciferase reporter, UPR activation, luminescence; percent of tunicamycin response over DMSO baseline; activation, % at 10 µM; hit rate 0.34% among 330,000; AID 449763;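 active = at 10 µM dose, activation of 40% or more, normalized to positive control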
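assay system = CHO CHOP reporter cells | amount = 500 CHO-CHOP cells per well | buffer or medium = F12 with 10% FBS | incubation = 16-18 h cell attachment, then 6 h compound exposure, 37 °C | detection = luminescence read with Steady-Glo | read-out = percent activation relative to tunicamycin control | controls = tunicamycin high control, DMSO low control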
Jurkat NFkB inh – lowers PMA/ionomycin-induced NF-kB signal in Jurkat cells; PMA/ionomycin-induced NF-kB luciferase reporter, luminescence; inhibition, % at 4 µM; hit rate 0.53% among 330,000; in the data active = inhibition above about 50%
697 NFkB inh – inhibitors of the PMA/ionomycin-induced NF-kB reporter in 697 B cells; 697 B-cell NF-kB luciferase reporter, 16 h; inhibition, % at 4 µM; hit rate 0.33% among 330,000; AID 435022; in the data active = inhibition above about 35%
CHOP inhibitor – blocks CHOP induction under ER stress. CHO-K1 CHOP-promoter luciferase, tunicamycin-induced, 15-18 h. inhibition, % at 10 µM. hit rate 3.8% among 220,000. AID 2732;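 active = compounds that reduced the stress-induced luciferase reporter signal by more than about 70% of percent inhibition, limit read from the data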
XBP1 UPR activ – activators of adaptive arm of unfolded protein response (XBP1). hit rate 0.33% among 330,000. activation, % at 20 µM. AID 463104. CHO-XBP1 luciferase reporter, IRE1-XBP1 UPR activation, luminescence; percent of tunicamycin response, DMSO as zero;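 active = versus positive control, 20 µM dose yields 30% or more activation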
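Assay system: IRE1-XBP1 luciferase reporter CHO line. Input: 1000 cells/well. Buffer or medium: F12 with 10% serum. Doses: 20 µM, 1% DMSO. Times: overnight seeding at 37 °C, 6 h compound treatment at 37 °C. Technique: Steady-Glo luciferase glow luminescence, 10 min after reagent addition.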
Gli-Sufu antag – antagonists of Gli-Sufu signaling | inhibition, % at 5 µM | Sufu-KO-LIGHT fibroblasts, Gli luciferase reporter luminescence | AID 588413 | hit rate 0.74% among 340,000;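 active = inhibition above about 55%, limit read from the data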
CHOP UPR conf – apoptotic UPR (CHOP) activation, confirmed | AID 463112 | CHO-CHOP cells, CHOP-luciferase reporter luminescence; percent of tunicamycin response, DMSO as zero | activation, % at 10 µM | hit rate 64% among 1,000 | shares compounds with UPR CHOP act; in the data active = activation above about 33%
UPR XBP1 confirm – adaptive UPR (XBP1) activation, confirmed. activation, % at 20 µM. shares compounds with XBP1 UPR activ. hit rate 63% among 1,000. CHO-XBP1 IRE1-XBP1 luciferase reporter, luminescence;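 active = reporter signal at least 30% of the positive control's activation in two or more of four replicate wells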
Each line names hits and unclear results; the compound was inactive in the other large screens (follow-up assays come after a bar, where shown). Hits are enriched below; roughly 3.9% of the tested compounds scored in any of these assays.

c1ccc(Nc2ncnc3sccc23)cc1	none (no result: CHOP inhibitor)
CC(C)n1ncc2c(C(=O)NCCc3ccc(F)cc3)cc(C3CC3)nc21	none (no result: CHOP inhibitor)
COc1ccc(S(=O)(=O)Nc2cccc3c2O[C@H](CN(C)CC2CCCCC2)[C@@H](C)CN([C@H](C)CO)C3=O)cc1	none (no result: CHOP inhibitor)
O=C(/C(=N/N=C/c1ccc(O)c(O)c1)c1ccccc1)c1ccccc1	UPR CHOP act 86, XBP1 UPR activ 41 | CHOP UPR conf 63 | UPR XBP1 confirm 30
CC(NC(=O)c1ccc([N+](=O)[O-])o1)C12CC3CC(CC(C3)C1)C2 (stereo not drawn)	UPR CHOP act 85 (no result: CHOP inhibitor) | CHOP UPR conf inactive
O=C(NCc1ccccc1Cl)c1cccc2c1C(=O)c1ccc(-c3ccc(OC(F)(F)F)cc3)cc1S2(=O)=O	UPR CHOP act 127.9, XBP1 UPR activ 164.0 (no result: CHOP inhibitor) | CHOP UPR conf 84.8 | UPR XBP1 confirm 114.8
Cc1cc2ncn(/N=C/c3cccnc3)c2cc1C	none
O=C(Nc1cccc(S(=O)(=O)N2CCCCC2)c1)c1ccc([N+](=O)[O-])o1	UPR CHOP act 55 | CHOP UPR conf 39
O=C(/C=C/c1ccco1)NC(=S)Nc1ccc(O)c(-c2nc3ccccc3s2)c1	UPR CHOP act 105.8, XBP1 UPR activ 153.0 | CHOP UPR conf 86.0 | UPR XBP1 confirm 286.8
Brc1ccc(-c2nnc3ccc(N4CCN(c5ccccc5)CC4)nn23)cc1	UPR CHOP act 54.1, XBP1 UPR activ 46.7 | CHOP UPR conf inactive | UPR XBP1 confirm inactive
CC1=C/C(=N\OC(=O)/C=C/c2ccccc2)C(C)=CC1=O	UPR CHOP act 107 | CHOP UPR conf 41
Cc1cc(C)n(-c2nc3ccccc3nc2N2CCC(C)CC2)n1	none
COc1ccc(NC(=O)c2sc3nc(N4CCOCC4)c4c(c3c2N)CC(C)(C)OC4)c(OC)c1	UPR CHOP act 40.1, XBP1 UPR activ 162.7 (no result: CHOP inhibitor) | CHOP UPR conf 38.9 | UPR XBP1 confirm 171.8
CCOc1cc(/C=N/N=C(\N)c2nonc2N)cc(Br)c1OCc1cccc2ccccc12	UPR CHOP act 106.5, CHOP inhibitor 94.8, XBP1 UPR activ 268.3 | CHOP UPR conf inactive | UPR XBP1 confirm 210.9
CC(C)c1ccc(N2C(=O)CC(Sc3nc4ccccc4o3)C2=O)cc1 (stereo not drawn)	UPR CHOP act 199 | CHOP UPR conf 95
CCc1cc2c(=O)c(-c3cnn(-c4ccccc4)c3)c(C)oc2cc1OCC(=O)Nc1cccc(C)c1	UPR CHOP act 147.9, CHOP inhibitor 94.3, XBP1 UPR activ 75.0 | CHOP UPR conf 78.1 | UPR XBP1 confirm 121.1
CCOc1ccccc1N=Cc1c(O)c2ccccc2oc1=O	UPR CHOP act 162.4, XBP1 UPR activ 178.9 (no result: CHOP inhibitor) | CHOP UPR conf 120.2 | UPR XBP1 confirm 125.1
O=c1oc(CCCO)cc2ccc(Br)cc12	none (no result: CHOP inhibitor)
O=C(COC(=O)C1=COCCO1)Nc1ccccc1	none
O=C(COC(=O)c1ccccc1NCCO)NCc1cccs1	none (no result: CHOP inhibitor)
COc1ccc(C(=O)Cn2c(C(=O)/C=C/c3ccccc3)nc3ccccc32)cc1	UPR CHOP act 314 | CHOP UPR conf 348
COc1ccc(N2CCN(Cc3cc(=O)oc4cc(-c5ccccc5)c(O)cc34)CC2)cc1	UPR CHOP act 115.8, XBP1 UPR activ 106.8 | CHOP UPR conf 82.8 | UPR XBP1 confirm 77.8
CN1/C(=C/C(=O)COC(=O)C2COc3ccccc3O2)C(C)(C)c2ccccc21 (stereo not drawn)	none (no result: UPR CHOP act, Jurkat NFkB inh, 697 NFkB inh, CHOP inhibitor, XBP1 UPR activ)
COc1ccc(NC(=O)C(=O)N/N=C\c2ccc(CNC(=O)C(=O)Nc3ccc(C)c(C)c3)o2)c(OC)c1	UPR CHOP act 134.8, XBP1 UPR activ 49.7 (no result: CHOP inhibitor) | CHOP UPR conf 41.3 | UPR XBP1 confirm 51.8
COc1ccc2c(CC(=O)OCC(=O)Nc3cccc(C)c3)coc2c1	none (no result: CHOP inhibitor)
N#C/C(=C\c1ccc(OCc2ccccc2)cc1)C(=O)Nc1nc2c(s1)CCN(Cc1ccccc1)C2	UPR CHOP act 91, XBP1 UPR activ 42 | CHOP UPR conf 145 | UPR XBP1 confirm 132
COc1ccc(N2CCN(C(=O)c3ccc(CS(=O)(=O)c4ccccc4C)o3)CC2)cc1	none (no result: CHOP inhibitor)
Cc1nc2ccccc2nc1N1CCC(C)CC1	none
O=C(C[C@H]1C[C@H](C(=O)N2CCCCC2)[C@@]2(CCc3ccccc3)c3[nH]c4ccc(Cl)cc4c3CCN2C1=O)NCCC1=CCCCC1	UPR CHOP act 55, XBP1 UPR activ 144 (no result: Jurkat NFkB inh, CHOP inhibitor) | CHOP UPR conf 84 | UPR XBP1 confirm 146
O=C(CCS(=O)(=O)c1ccccc1)N(CCCN1CCOCC1)c1nc2ccc(F)cc2s1	UPR CHOP act 57 (no result: CHOP inhibitor) | CHOP UPR conf inactive
Cc1csc(N(C(=O)c2cccc(S(=O)(=O)N3CCCC3)c2)c2ccccc2)n1	none
O=[N+]([O-])c1ccc(N/N=C/c2cccc(O)c2O)c(S(=O)(=O)N2CCOCC2)c1	UPR CHOP act 133.2, XBP1 UPR activ 54.3 | CHOP UPR conf 86.3 | UPR XBP1 confirm 32.6
CC1(C)Cc2nc3sc4c(NCCO)ncnc4c3cc2CS1	none
Cc1ccc(C)c(NC(=O)CN2C(=O)CC(C)S(=O)(=O)c3ccccc32)c1 (stereo not drawn)	none (no result: CHOP inhibitor)
O=C(NNC(=O)c1ccccc1O)c1ccc(S(=O)(=O)Nc2ccccc2)cc1	none (no result: CHOP inhibitor)
CCOC(=O)C1=C(COC(=O)[C@H](C)NS(=O)(=O)c2ccc(NC(C)=O)cc2)NC(=O)NC1C (stereo partly drawn)	none (no result: CHOP inhibitor)
CCOC(=O)COc1ccc2c3c(c(=O)oc2c1C)CCC3	none
O=C(Nc1ccnn1C1CCN(C(=O)c2ccc(F)c(Cl)c2)CC1)C1CC1	none (no result: CHOP inhibitor)
O=C(Nc1ccc(NC(=O)c2sc3ccccc3c2Cl)cc1Cl)c1ccco1	UPR CHOP act 62.6, XBP1 UPR activ 342.1 | CHOP UPR conf 34.0 | UPR XBP1 confirm 141.6
O=C(NCc1ccc2c(c1)OCO2)c1c(-c2ccccc2)sc2ccccc12	none (no result: CHOP inhibitor)
CCOc1ccccc1-c1nc(C(N)=O)c2[nH]c(=O)n(-c3ccc(F)cc3)c2n1	none
CN(C(=S)NC(=O)C1(C)CC1(Cl)Cl)c1ccccc1 (stereo not drawn)	none
O=C(N/N=C/c1ccccn1)c1cc(-c2ccccc2)nc2ccccc12	UPR CHOP act 133 | CHOP UPR conf 131
C=CCSc1nnc(-c2sc(-c3ccccc3)nc2C)n1C	none
CCOC(=O)C(=CNc1nc(-c2ccccc2)c(C(=O)Nc2ccc(-c3ccccc3)cc2)s1)C(=O)OCC	UPR CHOP act 73, XBP1 UPR activ 209 (no result: CHOP inhibitor) | CHOP UPR conf 43 | UPR XBP1 confirm 133
CN(C)S(=O)(=O)c1ccc(N2CCCC2)c(C(=O)Nc2nc3ccccc3s2)c1	UPR CHOP act 125, XBP1 UPR activ 76 | CHOP UPR conf inactive | UPR XBP1 confirm 91
N#Cc1ccccc1Cn1cc(/C=C/[N+](=O)[O-])c2ccccc21	UPR CHOP act 85 | CHOP UPR conf inactive
COc1ccc2[nH]cc(C(=O)CCl)c2c1	UPR CHOP act 102 | CHOP UPR conf 39
Cc1ccc(NC(=O)CCN2CC(C)OC(C)C2)cc1C (stereo not drawn)	none (no result: CHOP inhibitor)
